Results as given in ChEMBL document CHEMBL3228038 (J Med Chem, 1979).
Calls of active or inactive are those of the source. No cut-off for these calls is given here.

What was measured:
[1] = tested on: Mus musculus; test: Effect on development of dependence to morphine in Swiss Webster mouse assessed as increase in naloxone ED50 for eliciting withdrawal jumping at 0.24 nmol, icv after 72 hrs relative to control; assay type: functional, organism-based
Method in brief: (§1)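 Male Swiss Webster mice, 20-25 g. Given icv injection (4 µL saline vehicle) immediately after sc implantation of a 50 mg morphine or placebo pellet. At 24 and 72 h, naloxone given sc (10 mL/kg saline) and ED50 taken for precipitated withdrawal jumping (Way method). Groups of 4-5 mice per ED50.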

[2] = tested on: Mus musculus; test: Inhibition of morphine-induced analgesia in Swiss Webster mouse assessed as change in morphine ED50 at 2.4 nmol, icv after 2 hrs by tail flick test; assay type: functional, organism-based
[3] = tested on: Mus musculus; test: Effect on development of dependence to morphine in Swiss Webster mouse assessed as increase in naloxone ED50 for eliciting withdrawal jumping at 0.24 nmol, icv after 24 hrs relative to control; assay type: functional, organism-based; method in brief: as §1
[4] = tested on: Mus musculus; test: Toxicity in icv dosed Swiss Webster mouse assessed as decrease in locomotor activity; assay type: organism-based; settings: in vivo, icv_or_intrathecal
Method in brief: (§2)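 Male Swiss Webster mice, 20-25 g, observed after icv injection in 4 µL saline. Recorded: lethality and preceding tonic convulsions within 1.5 h, lethargy, startle reflex to hand clap, locomotor activity, and tail-flick latency.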

[5] = tested on: Mus musculus; test: Toxicity in Swiss Webster mouse assessed as lethality at 4.8 nmol, icv after 1.5 hrs; assay type: organism-based; settings: in vivo, icv_or_intrathecal; method in brief: as §2
[6] = tested on: Mus musculus; test: Toxicity in Swiss Webster mouse assessed as tonic convulsions at 4.8 nmol, icv; assay type: organism-based; settings: in vivo, icv_or_intrathecal; method in brief: as §2
[7] = tested on: Mus musculus; test: Toxicity in icv dosed Swiss Webster mouse assessed as lethargic behavior; assay type: organism-based; settings: in vivo, icv_or_intrathecal; method in brief: as §2
[8] = tested on: Mus musculus; test: Toxicity in icv dosed Swiss Webster mouse assessed as change in tail flick latency; assay type: organism-based; settings: in vivo, icv_or_intrathecal; method in brief: as §2
[9] = tested on: Mus musculus; test: Toxicity in Swiss Webster mouse assessed as mortality at 2.4 nmol, icv; assay type: organism-based; settings: in vivo, icv_or_intrathecal; method in brief: as §2
[10] = tested on: Mus musculus; test: Toxicity in icv dosed Swiss Webster mouse assessed as suppression of startle reflex to loud and abrupt auditory stimulus; assay type: organism-based; settings: in vivo, icv_or_intrathecal; method in brief: as §2
[11] = tested on: Mus musculus; test: Analgesic activity in Swiss Webster mouse at 4 nmol, icv after 10 to 120 mins by tail flick test; assay type: functional, organism-based
Method in brief: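 Male Swiss Webster mice, 20-25 g. Compound given icv in 4 µL saline (working solution from ethanol/0.05 N HCl stock, evaporated under nitrogen). Agonist activity read by modified D'Amour-Smith tail-flick at intervals out to 2 h post-injection. Saline icv controls given in the same volume.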

[12] = tested on: Mus musculus; test: Toxicity in Swiss Webster mouse assessed as lethargic behavior at 4 nmol, icv; assay type: organism-based; settings: in vivo, icv_or_intrathecal; method in brief: as §2

SMILES	Activity [1]	inhibition [2]	Activity [3]	Activity [4]	Activity [5]	Activity [6]	Activity [7]	Activity [8]	Activity [9]	Activity [10]	Activity [11]	Activity [12]
O=C1CC[C@@]2(O)[C@H]3Cc4ccc(O)c5c4[C@@]2(CCN3CC2CC2)[C@H]1O5	inactive	inactive	inactive									
Oc1ccc2c3c1O[C@H]1[C@H](N(CCCl)CCCl)CC[C@@]4(O)[C@@H](C2)N(CC2CC2)CC[C@]314				Toxic	Toxic	Toxic	Toxic	Non-toxic	Toxic	Non-toxic		
O=C(O)CCCc1ccc(N(CCCl)CCCl)cc1 [CHLORAMBUCIL]		inactive		Toxic				Non-toxic		Non-toxic	inactive	Toxic
